# Cav3 T inh = inhibitors of human Cav3.2 T-type calcium channel | O95180 | Cav3.2-expressing cells, Fluo-4 calcium fluorescence FDSS; active compounds read low | B-score at 10 µM | 4% of 100,000 active;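 active = single-dose well whose peak fluorescence ratio is a statistical outlier from its plate by either plate-standardised score or position-corrected B-score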
# CYP2C19 activ = activators of human cytochrome P450 2C19. P33261. recombinant CYP2C19, luciferin-H EGE luminescence; active compounds read high; 0 = fully inhibited enzyme, 1 = untreated enzyme. activation factor at 5 µM. 96,000 tested, under 10 active;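 active = activation factor of at least 2 at 5 µM in the primary screen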;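 note: 0 = wells with 2.5 mM tranylcypromine and 1 = vehicle-only wells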
# CYP2C9 act = CYP2C9 (human) activation. P11712. recombinant CYP2C9, luciferin-H conversion, luminescence; active compounds read high; factor 1 = untreated enzyme, 0 = blocked. activation factor at 5 µM. 1.4% of 96,000 active;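 active = activation factor of 2 or more for CYP2C9 at a 5 µM dose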;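 note: 0 = sulfaphenazole-blocked wells and 1 = vehicle-only wells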
# CYP2C9 inh = inhibitors of human CYP2C9; 20% of 96,000 active; P11712; CYP2C9 Supersomes, luciferin-H conversion, luminescence; inhibition, % at 5 µM;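 active = blocking of liver enzyme CYP2C9 beyond about 50% at 5 µM, limit read from the data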
# CYP2C19 inh = inhibitors of human CYP2C19; P33261; CYP2C19 Supersomes, luciferin-H EGE luminescence, 30 min; inhibition, % at 5 µM; 21% of 96,000 active; AID 778;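 active = CYP2C19 inhibition above a set limit at 5 µM in the primary screen, cut at about 50% in these data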;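 note: plate controls were negative control wells for no effect and 2.5 mM tranylcypromine positive control for full effect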
# Rev-RRE block = HIV Rev-RRE protein-RNA interaction inhibition; P05866; Rev peptide-RRE RNA binding, FRET; inhibition, % at 8 µM; 0.79% of 97,000 active;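 active = inhibition above the screen-wide mean plus 3 SD, cut at about 35% in these data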;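 note: 0% = median DMSO wells and 100% = median Neomycin B control wells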
#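 Test system: labelled RRE RNA duplex and labelled Rev peptide. Times: 5 min compound–RNA preincubation, then 15 min with peptide, 25 °C. Doses: single-dose 8 µM. Measured by: FRET, excitation 480 nm, emission 540 nm donor and 671 nm acceptor. Measure: % inhibition of FRET ratio versus controls.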
# Starred values were filed as active, the others as inactive; · = no result given; [ ] = another dose, or the depositor's remark. An excerpt weighted towards active compounds, which were near 27% of everything screened.
SMILES,Cav3 T inh,CYP2C19 activ,CYP2C9 act,CYP2C9 inh,CYP2C19 inh,Rev-RRE block
Cc1noc(C)c1-c1ccc2nc[nH]c(=O)c2c1,0.42,·,·,·,·,·
O=C(O)CC(C(=O)Nc1cccc(C(F)(F)F)c1)C1CCCO1 (stereo unspecified),0.69,1.2,1.2,-16,-16,2
COc1ccc(N=CC2=C(O)c3ccccc3C2=O)cc1,-1.1,0.6,0.8,20,40,2
CCOC(=O)Cn1nc(-c2ccc(Cl)cc2)cc1N,1.3,0.3,0.7,25,74*,8
Cc1ccc(NC(=O)CCSc2nnnn2-c2ccc3c(c2)OCO3)cc1C,-5.1*,0.3,0.5,49,74*,3
Cc1c(S(=O)(=O)N2CCN(C(c3ccccc3)c3ccccc3)CC2)c(=O)n(C)c(=O)n1C,-3.6,1.1,0.8,16,-13,3
Cc1sc(NC(=O)c2ccco2)c(C(c2cccnc2)N2CCCC2)c1C (stereo unspecified),-0.82,0.7,0.5,53*,33,8
O=C(COC(=O)c1c2ccccc2cc2ccccc12)Nc1ncc(C(F)(F)F)cc1Cl,-2.5,0.9,0.8,17,7,5
O=C(NC(O)C(=O)c1cccs1)c1cccnc1 (stereo unspecified),0.97,1,1.1,-7,-4,3
Cc1cccc(-c2csc(N)c2C(=O)OC(C)C)c1,-3.6,·,·,·,·,-4
CC(O)[C@H]1CNC(=O)C(=O)N1CCc1cccc(F)c1 (stereo partly specified),0.67,·,·,·,·,·
CC(C)Cc1nnc(NC(=O)CSc2nc(N)cc(=O)[nH]2)s1,0.42,1.1,1.3,-26,-6,4
Cn1cc(S(=O)(=O)N2CCN(Cc3ccccc3)CC2)c(=O)n(C)c1=O,0.79,1,1.1,-8,2,4
O=C(NCc1ccccn1)[C@H]1C[C@@H]1[C@H](NP(=O)(c1ccccc1)c1ccccc1)c1ccccc1,0.39,·,·,·,·,·
CN(CCCC(=O)Nc1ccncc1)S(=O)(=O)c1ccc(Cl)cc1,·,0,0,99*,98*,4
CCOC(=O)c1cnc(-n2nc(C)cc2C)nc1Nc1ccccc1OC,0.52,1.1,1,5,-5,11
COc1cc2c(cc1NC(=O)/C=C/c1ccccc1)oc1ccccc12,-1.1,0.8,0.2,78*,15,6
CNC(=O)/C(=C\c1ccc([N+](=O)[O-])cc1)NC(C)=O,·,1.1,1,1,-11,6
CC1(C)Cc2c(c(-c3ccccc3)[nH]c(=O)c2C#N)CS1,0.89,0.7,1.2,-22,27,3
O=C(c1cccnc1)N1CCN(S(=O)(=O)c2ccc(Cl)cc2)CC1,-0.5,·,·,·,·,-3
CC1(C)CC(=O)C2=C(C1)N(c1ccc(F)cc1)C(=O)C2(O)C(F)(F)F (stereo unspecified),·,0.5,0.9,14,50*,1
Cc1ccc(NS(=O)(=O)c2ccc(CCC(=O)NCCO)cc2)cc1,-0.17,0.4,0.1,85*,58*,11
CC1Cc2ccccc2N1C(=O)Cn1cc([N+](=O)[O-])cn1 (stereo unspecified),0.029,0.9,1,1,12,4
N#Cc1ccccc1Cn1c(=O)n(C2CCCC2)c(=O)c2ccccc21,-5.1*,0.1,0,96*,86*,7
CC1CN(C(=O)CCN2C(=O)c3ccccc3C2=O)CC(C)O1 (stereo unspecified),-0.15,·,·,·,·,-5
SMILES,Cav3 T inh,CYP2C19 activ,CYP2C9 act,CYP2C9 inh,CYP2C19 inh,Rev-RRE block
Cc1ccc(C(=O)C2=C(O)C(=O)N(CCCn3ccnc3)C2c2ccc(OC(C)C)cc2)o1 (stereo unspecified),0.025,0.8,0.4,57*,20,6
CCC(c1nnnn1C(C)(C)CC)N(CCCO)Cc1cc2cccc(C)c2[nH]c1=O (stereo unspecified),·,0.3,0.3,75*,71*,4
COc1ccc(NC(=O)CSc2n[nH]c(N)n2)c([N+](=O)[O-])c1,1.4,1,0.9,13,-1,5
CCc1ccc(N2CC(C(=O)N/N=C/c3cccc([N+](=O)[O-])c3)CC2=O)cc1 (stereo unspecified),-0.73,0.8,0.3,69*,16,16
O=C(CCN1CCc2ccccc2C(c2ccccc2)C1)c1ccc2c(c1)OCCO2 (stereo unspecified),0.67,0.7,0.5,55*,29,6
Cc1cccc(N2CCN(C(=O)C34CC5CC(CC(C5)C3)C4)CC2)c1C,-1.2,0.8,0.7,29,22,4
O=C(NCc1ccco1)c1cccc2ccccc12,-0.44,0.8,3*,-203,24,7
Cc1c(Cl)cccc1-n1c(SCC(=O)NCc2ccccc2Cl)nnc1-c1ccncc1,-3.8,0.1,0.2,81*,94*,15
Cc1ccc(-c2noc(C3CCCN(C(=O)c4ccc(F)cc4F)C3)n2)cc1 (stereo unspecified),-0.011,0.8,0.6,39,22,2
CC(C)CCOC(=O)C1C(c2ccccc2)C(C(=O)O)C1c1ccccc1 (stereo unspecified),-1.2,0.4,0.8,23,59*,6
Cc1cccc(S(=O)(=O)Nc2cccc3c2C(=O)c2ccccc2-3)c1,-4.4,1,0.4,59*,-1,24
COc1ccccc1N1CCN(S(=O)(=O)c2ccc3c4c(cccc24)C(=O)N3C)CC1,0.29,0.4,0.3,72*,64*,4
O=C(NC(C(=O)N/N=C/c1cccc2ccccc12)c1n[nH]c(=O)c2ccccc12)c1ccccc1 (stereo unspecified),-1.8,0.7,0.4,56*,33,4
O=C(c1ccc2c(c1)c(=O)oc1ccccc12)N1CCCCC1,·,·,·,·,·,0
CCCCS(=O)CC(O)COCC (stereo unspecified),0.36,1.1,1.1,-6,-14,11
CC(C)c1nc(N2CCOCC2)c(C#N)c2c1CCC2,-1.6,0.8,0.8,22,16,5
CCn1c(CNC(=O)c2ccccc2)nc2ccccc21,0.27,·,·,·,·,8
CC(C)C(c1nnnn1C1CCCC1)N(C)C1CCCCC1 (stereo unspecified),-2,0.8,0.5,51*,22,10
CS(=O)(=O)Nc1ccc(S(=O)(=O)N2CCOCC2)cc1,0.54,1,1,4,3,8
CC(=O)N(Cc1ccc(F)cc1)C1=C(NCCc2ccccc2)C(=O)c2ccccc2C1=O,-2.7,0,0,95*,99*,12
Cc1ccnc(NC(=O)CCC(=O)N(CC(=O)NC2CCCCC2)c2cccc(C)c2C)c1,-6.4*,0.6,0.4,56*,42,-1
Cc1ccc(N(C(=O)c2ccccn2)C2(C(=O)NC3CCCC3)CCCCC2)cc1,-0.03,0.6,0.1,93*,37,2
CCOc1ccc(NC(=O)CCNS(=O)(=O)c2cccs2)cc1,0.6,0.3,1.5,-46,66*,6
O=C1CCCN1c1cc(Cl)ccc1Cl,-1.2,1.1,1.5,-48,-15,6

# Screening results (PubChem BioAssay)
